Results collected from several papers.
Protocols differ between the studies behind these lines.
Target: 5-hydroxytryptamine receptor 2A (HTR2A, Homo sapiens, UniProt P28223)
Observed: ligand displacement

With `COc1ccc(-n2nc(OCCCN3CCCCC3)ccc2=O)cc1` the inhibition was 49.4% (1 µM).
`N#Cc1cc(Cn2c(N3CCCC3)nc3ccccc32)ccc1F` gave an inhibition of 5.32% (10 µM).
`O=C(c1ccc(Cl)cc1)N(Cc1ccccc1)C1CCCCC1` gave an inhibition of 14.5% (radioligand; 10 µM).
The inhibition of `COc1cc2c3c(c1OC)-c1cc4c(cc1CC3N(C)CC2c1ccccc1)OCO4` (stereo not shown) is reported as < 50% (radioligand; 10 µM).
`CN1CCN(CCCOc2ccc(=O)n(-c3ccc(Cl)c(Cl)c3)n2)CC1` gave an inhibition of 34.9% (1 µM).
`Oc1cccc(Nc2nc(-c3ccc(F)cc3F)cs2)c1` gave an inhibition of 67% (radioligand; 10 µM).
The inhibition of `CCN(CC)c1ccc(C2Nc3ccc(C(=O)c4ccccc4)cc3NC3=C2C(=O)CC(C)(C)C3)cc1` (stereo not shown) is reported as -10% (radioligand; 10 µM).
For `CCCNc1nc2ccccc2n1Cc1ccc(Cl)cc1`, the inhibition was 59.8% (10 µM).
The inhibition of `O=C1N=C(N2CCCCN2)S/C1=C\c1ccc(F)cc1O` is reported as 17% (radioligand; 10 µM).
The inhibition of `C#CCOCCOCCOc1ccc2c3c1C1CCCC1N3CCNC2` (racemic) is reported as ~70% (radioligand; 10 µM).
